Assay outcomes: PubChem BioAssay, several laboratories
The list is not random: actives were taken first. Their share in the collection is about 1.7%.
HTR2A ag = agonists of mouse serotonin 5-HT2A receptor (HTR2A); P35363; CHO-K1 mHTR2A beta-arrestin complementation, luminescence; percent of 30 µM serotonin response; activation, % at 7.6 µM; actives 0.66% (n = 360,000); AID 624169;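 active = activation above a run cutoff, the mean activation of all tested compounds plus 3 SD, cut at about 14% in these data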;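 note: 0% = plate median of compound wells and 100% = 30 µM serotonin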
PP5 inh = inhibitors of human protein phosphatase 5 (PP5); P53041; purified PP5c, OMFP substrate fluorescence; inhibition, % at 6.7 µM; actives 0.18% (n = 320,000); AID 1987;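 active = inhibition above the campaign's mean inhibition across all tested compounds plus 3 SD, cut at about 9.5% in these data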;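 note: 0% = DMSO only and 100% = 100 µM cantharidin control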
Target sequence (P53041 whole entry, looked up): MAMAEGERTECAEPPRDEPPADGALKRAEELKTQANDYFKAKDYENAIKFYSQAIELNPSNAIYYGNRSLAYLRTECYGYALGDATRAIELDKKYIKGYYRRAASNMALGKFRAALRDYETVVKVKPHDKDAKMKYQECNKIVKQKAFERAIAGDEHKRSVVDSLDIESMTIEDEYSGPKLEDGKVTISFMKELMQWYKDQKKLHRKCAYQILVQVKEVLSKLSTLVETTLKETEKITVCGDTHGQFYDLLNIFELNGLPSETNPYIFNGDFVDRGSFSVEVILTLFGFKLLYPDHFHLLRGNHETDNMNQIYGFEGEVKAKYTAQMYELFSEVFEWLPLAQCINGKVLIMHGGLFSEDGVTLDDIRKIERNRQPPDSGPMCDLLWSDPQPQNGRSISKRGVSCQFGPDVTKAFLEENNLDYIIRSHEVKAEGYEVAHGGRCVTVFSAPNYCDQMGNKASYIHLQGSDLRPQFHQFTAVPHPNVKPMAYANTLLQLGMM
PP1 counter = blocks human PP1-alpha phosphatase, a PP5 counter-screen; P62136; actives 0.9% (n = 320,000); AID 2235; inhibition, % at 6.7 µM; purified PP1alpha, OMFP fluorescence;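 active = inhibition above the mean inhibition of all tested compounds plus 3 SD, computed separately for each screening campaign, cut at about 15% in these data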
GASC-1 inh = human JMJD2C demethylase inhibition. AID 2099. GST-JMJD2C(1-420) H3K9me3 demethylation, DELFIA europium. Q9H3R0. actives 0.069% (n = 330,000). inhibition, % at 2.35 µM;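 active = more than half of a compound's replicate wells show inhibition beyond 50%, single wells judged on their own value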;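 note: signal counts dimethyl H3K9 product captured on neutravidin plate; 0% = median of DMSO wells and 100% = 0.3 times that DMSO median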
T cell HTS = T cell immune modulators affecting CD8 T cell-vesicle binding | response (vesicle binding), % at 7 µM | AID 2052 | 2C CD8+ T cell-vesicle binding, flow cytometry; stronger effect = lower value | actives 0.068% (n = 330,000);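 active = response, share of CD8 T cells binding vesicles, and their 90th percentile fluorescence all below set limits, cut at about 80% in these data, passing the limit was not always enough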;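 note: values below 100% mean blocked vesicle binding to the CD8+ T cells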
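System: murine 2C transgenic CD8+ T lymphocytes; also added: QL9-loaded Drosophila micro-vesicles; times: binding 1.5 h at 37 °C; measured by: flow cytometry, PE anti-B7-1 (FL2) versus Alexa647 anti-CD8 (FL8), PFA-fixed; control set: Peptide-free naked vesicles (low) and QL9 vesicles with 0.7% DMSO vehicle (high)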
* marks the source's active call; other numbers are inactive results; i = inactive; . = no result shown.

SMILES	HTR2A ag	PP5 inh	PP1 counter	GASC-1 inh	T cell HTS
O=C(O)CN1C(=O)/C(=C\c2cc(Br)ccc2OCc2ccccc2F)SC1=S	-3	0	16*	1	640
OC(c1ccc2c(c1)OCO2)c1ncc(-c2cccc(C(F)(F)F)c2)[nH]1 (configuration not stated)	-3	.	.	.	.
O=C(Nc1cccc(-c2nc3ccccc3[nH]2)c1)c1cccc(NC(=O)c2ccco2)c1	0	3	16*	13	340
Cc1ccccc1C(=O)O/N=C(\N)c1ccccc1	5	0	-3	-5	243
COc1ccc(N(Cc2cc3ccccc3[nH]c2=O)S(=O)(=O)c2ccc(C)cc2)cc1	-2	4	8	6	447
CC(C)C(C)N(Cc1ccc(C(=O)O)cc1)C(=O)c1ccc2ccccc2n1 (configuration not stated)	3	-2	-2	3	281
COc1ccc(C(=O)NC2CC3CCCC(C2)N3Cc2ccccc2)cc1 (configuration not stated)	-7	5	-7	60*	268
C(=N\Nc1nc2ccccc2[nH]1)/c1cccc2nccnc12	-3	0	-1	3	279
Cc1ccc(C(=O)Nc2scc(-c3ccccc3)c2C(=O)O)cc1	5	0	0	26	404
Cc1ccc(C2C(C(=O)c3cc4ccccc4o3)=C(O)C(=O)N2c2cc(C)on2)cc1 (configuration not stated)	2	-1	22*	-18	274
COc1ccc2c(c1)C(CC(=O)NN)CCC2 (configuration not stated)	-5	.	.	.	.
CC(C)(C)N1C(=O)Cc2c1nc(N)c1c(N)nc(N3CCCCC3CO)c(C#N)c21 (configuration not stated)	-1	15*	11	-9	544
CCCCNC(=O)CCn1c(=O)c2ccccc2n(Cc2ccc(F)cc2)c1=O	1	-1	2	0	309
O=C(CCc1ccccc1)Nc1nnc(-c2ccc3c(c2)CCCC3)o1	4	-1	20*	5	722
CSc1ccc(-c2sc(Nc3ccccc3)n[n+]2-c2ccccc2)cc1	-7	5	17*	5	320
Cc1ccc(NC(=O)COc2ccc3c(c2)OCO3)c(C)c1	-5	0	1	-2	682
COC(=O)c1sc(N2C(=O)C(O)=C(C(=O)c3ccc(C)o3)C2c2ccc(F)cc2)nc1C (configuration not stated)	-4	4	17*	-1	626
Cc1ccccc1OCCN1C(=O)C(=O)c2cccc(C)c21	-1	1	16*	-4	158
CCN(Cc1ccccc1)C(c1ccc(C(F)(F)F)cc1)c1nnnn1C(C)(C)C (configuration not stated)	-3	0	15*	0	424
Nc1c(C(=O)c2ccc(Cl)cc2)sc2c1c(=O)[nH]c(=O)n2-c1ccccc1	-3	0	16*	-5	398
CC(=O)c1ccc(-c2ccc(/C=C(/Sc3n[nH]c(C)n3)C(=O)O)o2)cc1	-2	2	16*	0	244
Cc1csc(C(C)NC(=O)c2ccc(OC3CCN(CCc4ccccc4)CC3)cc2)n1 (configuration not stated)	-8	1	-1	12	190
O=S(=O)(O)c1cc(OS(=O)(=O)c2ccccc2)cc2ccccc12	4	-1	-3	-4	161
Nc1ccc2c(c1)C(=O)C(=O)c1ccccc1-2	1	8	39*	19	323
Fc1ccc(-[n+]2nc(Nc3ccccc3)sc2-c2cccc(Cl)c2Cl)cc1	-1	2	17*	7	551
SMILES	HTR2A ag	PP5 inh	PP1 counter	GASC-1 inh	T cell HTS
Cc1ccc(C)c(S(=O)(=O)N2CCCCC2CCNC(=O)C(=O)NCc2ccncc2)c1 (configuration not stated)	5	-3	1	-2	347
CCCCNS(=O)(=O)c1ccc(OCC(=O)OC)cc1	-1	0	1	-4	6.7*
O=c1cc(CSc2ccc(Cl)cc2)nc(-c2ccccn2)[nH]1	-8	-2	16*	-19	545
Cc1ccc(OCC(=O)Nc2ccc(N3CCN(S(C)(=O)=O)CC3)cc2)cc1C	8	-1	-2	-13	285
CS(=O)(=O)n1nc(-c2ccc(Cl)cc2)nc1N	0	-4	-6	1	162
Cc1cc(NC(=O)CSc2nnc(-c3c[nH]c4ccccc34)n2-c2ccc(Cl)cc2)no1	-3	1	15*	3	153
CC1CCCCC12NC(=O)N(CC(=O)Nc1ccc(N3CCCCC3)cc1)C2=O (configuration not stated)	0	.	.	.	.
NC(=O)Cn1c(=O)n(Cc2ccccc2)c(=O)c2cccnc21	-3	1	-1	2	175
O=c1c2c(nc3cc(-c4ccccc4Cl)[nH]n13)CCS2	3	1	17*	13	567
CSc1nsc(/C=C/Nc2ccc(O)cc2C)c1C#N	9	4	2	2	270
Cc1ccccc1-n1c(SCC(=O)NCC2CCCO2)nnc1-c1ccncc1 (configuration not stated)	-2	.	.	0	223
O=C(N/N=C/c1ccccc1F)NC1CCCCC1	-3	-1	2	1	460
CCCN(CCC)CCCNC(=S)Nc1ccc2nc3n(c(=O)c2c1)CCCCC3	1	2	-5	2	211
COc1ccc(C(O)c2coc3ccc(O)c(CN(C)C)c23)cc1 (configuration not stated)	-9	-6	-3	6	6.9*
Oc1cc(-c2ccncc2)cc2cccnc12	-12	.	.	.	262
O=C(O)CCn1nnc(-c2ccccc2)n1	-4	5	0	-9	31
CN(C)S(=O)(=O)c1ccc(C(=O)NCCc2ccco2)cc1	-6	4	-1	-3	66*
NC(=O)CSc1nc2cc(Cl)ccc2c(=O)n1C1CCCCC1	-9	-1	-4	-1	536
C=CCN1C(=O)C(Cc2ccc(F)cc2)S/C1=N/N=C/c1ccco1 (configuration not stated)	0	3	0	7	0.0*
O=C(Cc1ccc(NC(=O)C2CCCN(C(=O)C3CCCCC3)C2)cc1)Nc1cccc(C(=O)N2CCCC2)c1 (configuration not stated)	10	.	.	.	.
C#CCOCCOCCOCCNc1nc(N2CCN(C(=O)[C@H]([C@@H](C)CC)n3cc([C@@H](N)CC(C)C)nn3)CC2)nc(N2CCN(C(=O)[C@H](Cc3cc4ccccc4[nH]3)n3cc([C@@H](N)C(C)CC)nn3)CC2)n1 (some centres not stated)	.	.	.	54	.
COc1ccc(/C=N/Nc2cc(=O)n(C)c(=O)n2C)cc1OC	2	1	-1	52*	165
CCCC(=O)N1CCN(c2nc3ccccc3s2)CC1	3	2	-5	-3	203
COC(=O)c1cc(C)nc2c1C(=O)C(=O)C=C2N1CCOCC1	5	7	16*	11	239
COc1ccccc1NS(=O)(=O)c1ccc(C(=O)Nc2ncccc2O)cc1	4	-2	-3	-3	348
